Laboratory results from ChEMBL document CHEMBL3227987, “A new nonsteroidal analgesic-antiinflammatory agent. Synthesis and activity of 4-ethoxy-2-methyl-5-morpholino-3(2H)-pyridazinone and related compounds” (J Med Chem, 1979).

Assays:
Mus musculus = assay: Analgesic activity in sc dosed ddY mouse assessed as inhibition of acetic acid-induced abdominal stretching pretreated for 30 mins followed by acetic acid challenge measured for 5 to 20 mins; format: functional; details: Abdomen
In short: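 Compound suspended in 1% gum arabic, given sc to mice; 30 min later 0.6% acetic acid ip at 0.1 mL/10 g body weight. Mouse counted protected if no stretching from 5 to 20 min after acid; ED50 by Litchfield–Wilcoxon method.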

Rattus norvegicus [1] = assay: Antiinflammatory activity in Wistar rat assessed as inhibition of carrageenan-induced paw edema at 100 mg/kg, po pretreated for 30 mins followed by carrageenan challenge measured after 3 hrs relative to control; format: functional
In short: (§1)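 Male Wistar rats (120-150 g), six per group, dosed orally with compound suspended in 1% gum arabic; 30 min later 0.1 mL 1% carrageenan injected sc into hind paw plantar surface. Edema measured at 3 h; percent inhibition calculated against carrageenan-only animals.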

Rattus norvegicus [2] = assay: Antiinflammatory activity in Wistar rat assessed as inhibition of carrageenan-induced paw edema at 50 mg/kg, po pretreated for 30 mins followed by carrageenan challenge measured after 3 hrs relative to control; format: functional; in short: as §1
Rattus norvegicus [3] = assay: Antiinflammatory activity in Wistar rat assessed as inhibition of carrageenan-induced paw edema at 25 mg/kg, po pretreated for 30 mins followed by carrageenan challenge measured after 3 hrs relative to control; format: functional; in short: as §1
[4] = Acute toxicity in ip dosed ddY mouse measured after 72 hrs; format: organism-based; details: in vivo

## C=CCOc1c(N2CCOCC2)cnn(C)c1=O
Mus musculus
  ED50: 90 mg/kg
Rattus norvegicus [1]
  inhibition in vivo at 100 mg/kg: 17.4%
Rattus norvegicus [2]
  inhibition in vivo at 50 mg/kg: 5.2%

## Cn1ncc(Cl)c(Cl)c1=O
Mus musculus
  ED50: > 100 mg/kg
Rattus norvegicus [1]
  inhibition in vivo at 100 mg/kg: 23.2%
Rattus norvegicus [2]
  inhibition in vivo at 50 mg/kg: -8.9%

## Cn1ncc(N2CCOCC2)c(Cl)c1=O
Mus musculus
  ED50: 35 mg/kg
Rattus norvegicus [1]
  inhibition in vivo at 100 mg/kg: 38.9%
Rattus norvegicus [2]
  inhibition in vivo at 50 mg/kg: 32.2%
Rattus norvegicus [3]
  inhibition in vivo at 25 mg/kg: 15.2%
[4]
  LD50 at 72 h: 75 mg/kg

## Cn1ncc(N2CCOCC2)c(O)c1=O
Mus musculus
  ED50: > 100 mg/kg
Rattus norvegicus [1]
  inhibition in vivo at 100 mg/kg: 16.6%
Rattus norvegicus [2]
  inhibition in vivo at 50 mg/kg: 8.2%

## Cn1ncc(O)c(Cl)c1=O
Mus musculus
  ED50: > 100 mg/kg
Rattus norvegicus [1]
  inhibition in vivo at 100 mg/kg: -5.8%

## CCOc1c(NC)cnn(C)c1=O
Mus musculus
  ED50: 55 mg/kg
Rattus norvegicus [1]
  inhibition in vivo at 100 mg/kg: 31.1%
Rattus norvegicus [2]
  inhibition in vivo at 50 mg/kg: 4.5%
Rattus norvegicus [3]
  inhibition in vivo at 25 mg/kg: -1.1%
[4]
  LD50 at 72 h: 400 mg/kg

## CCCNc1cnn(C)c(=O)c1OCC
Mus musculus
  ED50: 72 mg/kg
Rattus norvegicus [1]
  inhibition in vivo at 100 mg/kg: 38%
Rattus norvegicus [2]
  inhibition in vivo at 50 mg/kg: 8%
Rattus norvegicus [3]
  inhibition in vivo at 25 mg/kg: 2%

## CCOc1c(N(C)C)cnn(C)c1=O
Mus musculus
  ED50: 86 mg/kg
Rattus norvegicus [1]
  inhibition in vivo at 100 mg/kg: 49.5%
Rattus norvegicus [2]
  inhibition in vivo at 50 mg/kg: 30.7%
Rattus norvegicus [3]
  inhibition in vivo at 25 mg/kg: 27.5%
[4]
  LD50 at 72 h: 305 mg/kg

## CCOc1c(N(CC)CC)cnn(C)c1=O
Mus musculus
  ED50: 70 mg/kg
Rattus norvegicus [1]
  inhibition in vivo at 100 mg/kg: 32.5%
Rattus norvegicus [2]
  inhibition in vivo at 50 mg/kg: 1.7%

## C=CCN(CC=C)c1cnn(C)c(=O)c1OCC
Mus musculus
  ED50: 82 mg/kg
Rattus norvegicus [1]
  inhibition in vivo at 100 mg/kg: 12.9%
Rattus norvegicus [2]
  inhibition in vivo at 50 mg/kg: -5.2%

## CCOc1c(N2CCSCC2)cnn(C)c1=O
Mus musculus
  ED50: > 100 mg/kg
Rattus norvegicus [1]
  inhibition in vivo at 100 mg/kg: 11.8%
Rattus norvegicus [2]
  inhibition in vivo at 50 mg/kg: 6.2%

## CCOc1c(N2CCCCC2)cnn(C)c1=O
Mus musculus
  ED50: 86 mg/kg
Rattus norvegicus [1]
  inhibition in vivo at 100 mg/kg: 14.1%
Rattus norvegicus [2]
  inhibition in vivo at 50 mg/kg: -5.4%

## CCOc1c(N2CCCC2)cnn(C)c1=O
Mus musculus
  ED50: > 100 mg/kg
Rattus norvegicus [1]
  inhibition in vivo at 100 mg/kg: 23%
Rattus norvegicus [2]
  inhibition in vivo at 50 mg/kg: -2.3%

## CCOc1c(N2CCN(C)CC2)cnn(C)c1=O
Mus musculus
  ED50: 82 mg/kg
Rattus norvegicus [1]
  inhibition in vivo at 100 mg/kg: 12.3%
Rattus norvegicus [2]
  inhibition in vivo at 50 mg/kg: 10.2%

## CCOc1c(Nc2ccccc2)cnn(C)c1=O
Mus musculus
  ED50: 36 mg/kg
Rattus norvegicus [1]
  inhibition in vivo at 100 mg/kg: 4.9%

## COc1c(N2CCOCC2)cnn(C)c1=O
Mus musculus
  ED50: 72 mg/kg
Rattus norvegicus [1]
  inhibition in vivo at 100 mg/kg: 43.4%
Rattus norvegicus [2]
  inhibition in vivo at 50 mg/kg: 23.2%
Rattus norvegicus [3]
  inhibition in vivo at 25 mg/kg: 11%
[4]
  LD50 at 72 h: 600 mg/kg

## CCCOc1c(N2CCOCC2)cnn(C)c1=O
Mus musculus
  ED50: 23 mg/kg
Rattus norvegicus [1]
  inhibition in vivo at 100 mg/kg: 34.9%
Rattus norvegicus [2]
  inhibition in vivo at 50 mg/kg: 32.4%
Rattus norvegicus [3]
  inhibition in vivo at 25 mg/kg: 4.5%
[4]
  LD50 at 72 h: 500 mg/kg

## CC(C)Oc1c(N2CCOCC2)cnn(C)c1=O
Mus musculus
  ED50: 86 mg/kg
Rattus norvegicus [1]
  inhibition in vivo at 100 mg/kg: 7.2%

## CCCCOc1c(N2CCOCC2)cnn(C)c1=O
Mus musculus
  ED50: 41 mg/kg
Rattus norvegicus [1]
  inhibition in vivo at 100 mg/kg: 28.8%
Rattus norvegicus [2]
  inhibition in vivo at 50 mg/kg: -2.8%
[4]
  LD50 at 72 h: 440 mg/kg

## CCCCCOc1c(N2CCOCC2)cnn(C)c1=O
Mus musculus
  ED50: 29 mg/kg
Rattus norvegicus [1]
  inhibition in vivo at 100 mg/kg: 20.7%
Rattus norvegicus [2]
  inhibition in vivo at 50 mg/kg: 2.4%
[4]
  LD50 at 72 h: 420 mg/kg

## CCOc1c(N2CCOCC2)cnn(CC)c1=O
Mus musculus
  ED50: 95 mg/kg
Rattus norvegicus [1]
  inhibition in vivo at 100 mg/kg: 58.4%
Rattus norvegicus [2]
  inhibition in vivo at 50 mg/kg: 25.4%
Rattus norvegicus [3]
  inhibition in vivo at 25 mg/kg: 8.3%
[4]
  LD50 at 72 h: 380 mg/kg

## CCCn1ncc(N2CCOCC2)c(OCC)c1=O
Mus musculus
  ED50: > 100 mg/kg
Rattus norvegicus [1]
  inhibition in vivo at 100 mg/kg: 32.4%
Rattus norvegicus [2]
  inhibition in vivo at 50 mg/kg: 3.5%

## CCOc1c(N2CCOCC2)cnn(C(C)C)c1=O
Mus musculus
  ED50: > 100 mg/kg
Rattus norvegicus [1]
  inhibition in vivo at 100 mg/kg: 22.2%
Rattus norvegicus [2]
  inhibition in vivo at 50 mg/kg: 2.1%

## CCCCn1ncc(N2CCOCC2)c(OCC)c1=O
Mus musculus
  ED50: > 100 mg/kg
Rattus norvegicus [1]
  inhibition in vivo at 100 mg/kg: 18.3%

## C/C=C/n1ncc(N2CCOCC2)c(OCC)c1=O
Mus musculus
  ED50: > 100 mg/kg
Rattus norvegicus [1]
  inhibition in vivo at 100 mg/kg: 3.1%

## C=CCn1ncc(N2CCOCC2)c(OCC)c1=O
Mus musculus
  ED50: 18 mg/kg
Rattus norvegicus [1]
  inhibition in vivo at 100 mg/kg: 23.5%
Rattus norvegicus [2]
  inhibition in vivo at 50 mg/kg: 1.2%
[4]
  LD50 at 72 h: 550 mg/kg

## CCOc1c(N2CCOCC2)cn[nH]c1=O
Mus musculus
  ED50: > 100 mg/kg
Rattus norvegicus [1]
  inhibition in vivo at 100 mg/kg: 9.2%

## CCOc1ccnn(C)c1=O
Mus musculus
  ED50: > 100 mg/kg
Rattus norvegicus [1]
  inhibition in vivo at 100 mg/kg: -12.2%

## Cn1ncccc1=O
Mus musculus
  ED50: 65 mg/kg
Rattus norvegicus [1]
  inhibition in vivo at 100 mg/kg: 4.5%

## O=c1cccn[nH]1
Mus musculus
  ED50: > 100 mg/kg
Rattus norvegicus [1]
  inhibition in vivo at 100 mg/kg: 6.3%

## Cn1ncc(N2CCOCC2)cc1=O
Mus musculus
  ED50: > 100 mg/kg
Rattus norvegicus [1]
  inhibition in vivo at 100 mg/kg: -5.6%

## Cc1c(N(C)C)c(=O)n(-c2ccccc2)n1C [AMINOPYRINE]
Mus musculus
  ED50: 46 mg/kg
Rattus norvegicus [1]
  inhibition in vivo at 100 mg/kg: 48.2%
Rattus norvegicus [2]
  inhibition in vivo at 50 mg/kg: 25%
Rattus norvegicus [3]
  inhibition in vivo at 25 mg/kg: 11%
[4]
  LD50 at 72 h: 420 mg/kg

## CCOc1c(N2CCOCC2)cnn(C)c1=O [EMORFAZONE]
Mus musculus
  ED50: 41 mg/kg
Rattus norvegicus [1]
  inhibition in vivo at 100 mg/kg: 55%
Rattus norvegicus [2]
  inhibition in vivo at 50 mg/kg: 38.8%
Rattus norvegicus [3]
  inhibition in vivo at 25 mg/kg: 20.2%
[4]
  LD50 at 72 h: 700 mg/kg

## CCCCC1C(=O)N(c2ccccc2)N(c2ccccc2)C1=O [PHENYLBUTAZONE]
Mus musculus
  ED50: > 100 mg/kg
Rattus norvegicus [1]
  inhibition in vivo at 100 mg/kg: 40.6%
Rattus norvegicus [2]
  inhibition in vivo at 50 mg/kg: 35%
Rattus norvegicus [3]
  inhibition in vivo at 25 mg/kg: 18%
[4]
  LD50 at 72 h: 420 mg/kg

## c1ccnnc1 [PYRIDAZINE]
Mus musculus
  ED50: > 100 mg/kg
Rattus norvegicus [1]
  inhibition in vivo at 100 mg/kg: -2.4%
